Laboratory results from ChEMBL document CHEMBL1139068, “Amino acid-based enantiomerically pure 3-substituted 1,4-benzodiazepin-2-ones: a new class of anti-ischemic agents” (2007).

Legend:
[1] = Antiischemic activity in forebrain neurons assessed as apoptotic neuronal population at 100 uM after 20 mins; assay type: functional, Homo sapiens, Neuron
Outline: (§1)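 Isolated forebrain neurons at 1×10^6 cells/100 µl pretreated with compound (100 µM) 20 min at 37 °C, then exposed to equal volume of H2O2 (300 µM) 1 h at 37 °C; untreated cells held 1 h 20 min. Cells washed twice in cold PBS, stained FITC-Annexin V/propidium iodide 15 min at room temperature in dark. 10,000 cells read by flow cytometry (ex 488 nm; em 530, 670 nm); quadrant percentages.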

[2] = Antiischemic activity in forebrain neurons assessed as necrotic and delayed apoptotic neuronal population at 100 uM after 20 mins; assay type: functional, Homo sapiens, Neuron; outline: as §1
[3] = Antiischemic activity in forebrain neurons assessed as viable cells at 100 uM after 20 mins; assay type: functional; details: Homo sapiens, Neuron, read-out: Activity; outline: as §1
[4] = Antiischemic activity in forebrain neurons assessed as necrotic neuronal population at 100 uM after 20 mins; assay type: functional, Homo sapiens, Neuron; outline: as §1

SMILES | Activity [1] [%] | Activity [2] [%] | viability at 100 µM [3] [%] | Activity [4] [%]
O=C1Nc2ccccc2CN[C@H]1CSCc1ccccc1 | 26.01 | 4.58 | 64.4 | 5.05
O=C1Nc2ccccc2CN[C@H]1Cc1ccc(OCc2ccccc2)cc1 | 23.63 | 4.83 | 66.5 | 4.99
O=C1Nc2ccccc2CN[C@H]1Cc1ccccc1 | 25.58 | 1.21 | 70.1 | 2.07
O=C1Nc2ccccc2CN2CCC[C@@H]12 | 23.27 | 5.04 | 66.2 | 5.51
C[C@@H]1NCc2ccccc2NC1=O | 29.47 | 4.8 | 60.4 | 5.35
CSCC[C@@H]1NCc2ccccc2NC1=O | 9.08 | 3.5 | 82.7 | 4.73
COC(=O)C[C@@H]1NCc2ccccc2NC1=O | 25.75 | 4.28 | 65.2 | 4.73
O=C1Nc2ccccc2CN[C@H]1Cc1c[nH]c2ccccc12 | 30.86 | 3.55 | 61.3 | 4.33
O=C1Nc2ccccc2CN[C@@H]1Cc1ccccc1 | 17.26 | 0.68 | 79 | 0.68
O=C1Nc2ccccc2CN2CCC[C@H]12 | 11.72 | 3.1 | 84.5 | 0.64
O=C1Nc2ccccc2CN[C@@H]1Cc1c[nH]c2ccccc12 | 21.06 | 3.47 | 75 | 0.5
O=C1Nc2ccccc2CN2C[C@@H](O)C[C@@H]12 | 3.79 | 3.08 | 87.5 | 5.68
CSCC[C@H]1NCc2ccccc2NC1=O | 16.96 | 3.98 | 77.8 | 0.52
C[C@H]1NCc2ccccc2NC1=O | 26.85 | 3.2 | 69 | 0.98
O=C1Nc2ccccc2CN2C(=O)CC[C@@H]12 | 24.62 | 3.75 | 66.1 | 5.56
NC(=O)CC[C@@H]1NCc2ccccc2NC1=O | 24.93 | 3.12 | 67.2 | 4.75
